MrgX1 allo act: human MrgX1 positive allosteric modulation, primary screen; MrgX1-HEK293, Fluo-4 calcium flux, FDSS; hits give high values; B-score at 10 µM; hit rate 0.63% among 310,000; AID 588675;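 active means plate-corrected calcium response at least 3 library SD above typical, normal starting fluorescence, not activating the receptor alone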;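 further: compound read alongside a low EC10 to EC30 dose of BAM8-22 agonist; peak minus trough fluorescence over baseline measured at the second addition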
Target sequence (Q96LB2 whole entry, looked up): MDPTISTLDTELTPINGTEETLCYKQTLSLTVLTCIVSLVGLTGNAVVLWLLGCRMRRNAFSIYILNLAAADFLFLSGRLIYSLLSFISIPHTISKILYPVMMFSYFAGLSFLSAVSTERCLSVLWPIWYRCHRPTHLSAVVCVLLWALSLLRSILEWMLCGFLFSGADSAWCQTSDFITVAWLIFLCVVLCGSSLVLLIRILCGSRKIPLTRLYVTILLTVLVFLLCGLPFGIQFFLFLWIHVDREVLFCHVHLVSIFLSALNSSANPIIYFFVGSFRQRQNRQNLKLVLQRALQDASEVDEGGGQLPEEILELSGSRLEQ
RGS4 pot: RGS4 potentiation or activation; HEK293 M3R/inducible RGS4, carbachol calcium flux Fluo4; hits give low values; B-score at 10 µM; hit rate 0.92% among 310,000;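 active means B-score of the integrated calcium signal more than 4 SD below the library mean, with starting fluorescence not abnormally high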;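 further: negative B-score means reduced calcium response which marks RGS4 activation or potentiation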
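Material: Inducible-RGS4 HEK293 cells carrying M3 receptor; also added: carbachol at ECmax as muscarinic agonist stimulus; incubation: compound preincubation 20 min at room temperature before agonist; signal: Fluo4-AM (2 µM) calcium-flux fluorescence, kinetic read; measure: integrated calcium ratio converted to B score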
RGS4 block: human RGS4 inhibition | P49798 | HEK293 M3R/RGS4 inducible, Fluo-4 calcium flux; hits give high values; triggered by carbachol at its EC20 | B-score at 10 µM | hit rate 0.45% among 310,000;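 active means B-score, a plate-corrected calcium signal, over three deviations above library mean, with baseline fluorescence within five deviations of library mean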;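 further: RGS4 expression induced by doxycycline in cells with stable M3 receptor; B-score is computed from the integrated fluorescence ratio over baseline after carbachol; higher B-score means a larger calcium signal and so more RGS4 inhibition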
Target sequence (P49798 whole entry, looked up): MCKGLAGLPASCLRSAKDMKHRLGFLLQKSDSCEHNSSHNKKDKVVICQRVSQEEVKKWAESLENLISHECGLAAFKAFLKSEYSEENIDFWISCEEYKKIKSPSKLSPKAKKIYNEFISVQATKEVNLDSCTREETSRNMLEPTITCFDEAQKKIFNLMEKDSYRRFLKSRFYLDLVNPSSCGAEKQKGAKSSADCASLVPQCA
MrgX1 ag: human MrgX1 receptor agonism, primary screen. MrgX1-HEK293 cells, Fluo-4 calcium fluorescence, agonist mode; hits give high values. B-score at 10 µM. hit rate 0.44% among 310,000;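 active means calcium response B-score plate-corrected fluorescence ratio at least 3 library SD, with starting fluorescence B-score inside 5 SD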
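System – MrgX1-expressing HEK293 cells · Incubation – cells plated overnight, dye loaded 0.5 h 37 °C, 0.5 h room temperature · Technique – kinetic Fluo-4 NW fluorescence of intracellular calcium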
MrgX1 antag: antagonists of human MrgX1 receptor | B-score at 10 µM | AID 588676 | hit rate 1.3% among 310,000 | MRGX1-HEK293 calcium flux, Fluo-4, BAM8-22 antagonism; hits give low values | Q96LB2;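 active means calcium-response B-score plate-corrected more than 3 library SD below zero, starting fluorescence within 5 deviations, no agonist response on first addition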;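 further: peak minus trough fluorescence over baseline after final BAM8-22 challenge near maximal dose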
RGS4 inh valid: validation of RGS4 inhibitors | shares compounds with RGS4 block | HEK293 M3R/RGS4, carbachol calcium Fluo-4 fluorescence; carbachol added at its EC20; 0 = buffer wells, 100 = carbachol control | hit rate 65% among 1,700 | calcium response, % at 10 µM;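 active means duplicate-averaged calcium response above the buffer-only control mean plus 5 SD of those controls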;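 further: integrated fluorescence ratio F max minus min over baseline F0; higher response in RGS4-induced cells means RGS4 inhibition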
M3R Ca ctr: non-induced cell nonspecific activity of RGS4 inhibitors; activity (percent), % at 10 µM; AID 493000; hit rate 20% among 1,900; HEK293 M3R non-induced, carbachol calcium Fluo-4; submaximal (EC20) carbachol stimulus; buffer wells 0%, carbachol control wells 100%; shares compounds with RGS4 block; call rule not given here;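 further: RGS4 induction absent so cells express M3R without RGS4; higher means more calcium signal and flags a non-specific hit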
RGS4 inh ctr2: second counter-screen for RGS4 inhibitors: non-induced cells without carbachol. shares compounds with RGS4 block. HEK293 M3R/RGS4 non-induced, Fluo-4 calcium, no carbachol; normalised: buffer wells 0%, carbachol wells 100%. hit rate 22% among 1,900. calcium response (agonist-mode artifact), % at 10 µM. AID 493001;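 active means duplicate-averaged calcium rise in uninduced cells above buffer wells' mean plus 5 SD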
Hits are given with their value; n = inactive; x = not tested or not shown. An excerpt weighted towards active compounds, which were near 3.5% of everything screened.

SMILES	MrgX1 allo act	RGS4 pot	RGS4 block	MrgX1 ag	MrgX1 antag	RGS4 inh valid	M3R Ca ctr	RGS4 inh ctr2
CCOC(=O)/C=C/C(=O)Nc1ccc(S(=O)(=O)Nc2nccs2)cc1	n	n	5.02	n	n	23.0%	n	n
C=CCOc1ccc(Br)cc1/C=N/O	n	n	n	n	n	x	x	x
CC(Sc1nncs1)C(=O)NC1CCCCC1C (centres undefined)	n	n	n	n	n	x	x	x
Cc1ccc(/C=C/C(=O)c2ccccc(=O)c2O)c(C)c1	n	n	n	n	n	x	n	34%
CCCCCCCOc1ccc(OC(=O)c2ccncc2)cc1	n	n	n	n	n	x	x	x
CC1CC1C(=O)Nc1nc2ccc(S(C)(=O)=O)cc2s1 (centres undefined)	n	n	6.1	n	n	n	n	n
CCCN1C(=O)/C(=C/c2ccc(C)s2)SC1=Nc1ccc(OC)cc1	n	n	n	n	n	x	x	x
COc1ccc(OCCSc2nnc(Cc3cccc4ccccc34)n2N)cc1	n	n	n	n	n	x	n	n
Cc1cc(N=Cc2c(O)ccc3ccccc23)no1	n	n	n	n	n	x	x	x
Cc1ccc(S(=O)(=O)Cn2nnnc2C(C(C)C)N2CCSCC2)cc1 (centres undefined)	n	n	n	n	n	x	x	x
Cc1ccccc1OCC(=O)Nc1ccc2c(c1)Cc1ccccc1-2	n	n	n	n	n	x	x	x
COC(=O)c1ccc(NC2(C#N)C(=O)Nc3ccccc32)cc1 (centres undefined)	n	n	n	n	n	x	x	x
COc1ccc(C(C(=O)NC(C)(C)C)N(CCc2ccc(OC)c(OC)c2)C(=O)CCC(=O)Nc2cc(C)on2)cc1 (centres undefined)	n	n	n	n	n	x	x	x
CCN(CC)C(=O)Cn1c(=O)n(CC(=O)N2CCCCC2)c(=O)c2sccc21	n	n	17	n	n	n	n	n
CCn1c(/N=C/c2c[nH]c3ccccc23)nc2ccccc21	n	n	n	n	n	x	n	n
CN(C)CCCNc1ncnc2oc(-c3ccccc3)c(-c3ccccc3)c12	n	n	n	n	n	x	x	x
Cc1occc1C(=O)NNS(=O)(=O)c1ccc([N+](=O)[O-])cc1	n	n	n	n	n	x	x	x
COc1ccc(-c2csc(NC(C)c3nc4cc(Cl)c(N5CCCCC5)cc4n3CCCO)n2)cc1 (centres undefined)	n	n	n	n	n	x	x	x
N#Cc1ccc(/C=C/C(=O)c2cccnc2)cc1	n	n	19	n	n	46%	n	n
C#Cc1cccc(C(=O)N2CCCC(CCC(=O)NCc3ccccc3F)C2)c1 (centres undefined)	n	n	n	n	n	x	x	x
Clc1ccc(/C=C/c2ncc3ccccn23)cc1	n	n	n	n	n	x	x	x
COc1ccc(Nc2nnc(-c3ccc(C)cc3)c3ccccc23)cc1C(=O)N1CCCCC1	n	n	n	n	n	x	n	n
NCCC(=O)N1c2ccccc2Sc2ccccc21	n	n	n	n	n	x	x	x
COCCCNC(=S)N(CCO)Cc1cc2cc3c(cc2[nH]c1=O)OCO3	n	n	n	n	n	n	n	n
Cc1cc(C)c(S(=O)(=O)Nc2ccc(N(C)C)cc2)c(C)c1-n1cnnn1	n	n	n	n	n	x	x	x
SMILES	MrgX1 allo act	RGS4 pot	RGS4 block	MrgX1 ag	MrgX1 antag	RGS4 inh valid	M3R Ca ctr	RGS4 inh ctr2
COc1ccc(/C=C2/S/C(=N/S(=O)(=O)Cc3ccccc3)NC2=O)cc1OC	n	n	7.8	n	n	20%	48%	n
Cc1ccc(CCSc2ccc(C(C)C)cc2)cn1	n	n	n	n	n	x	x	x
Cc1ccc(-n2sc3ccccc3c2=O)cc1S(=O)(=O)N1CCCCC1	n	n	n	n	n	x	x	x
Cc1ccc(-c2nc(Nc3cccc(C)c3)sc2CC(=O)O)cc1	n	n	n	n	n	x	x	x
C/C(=N\NC(=O)c1ccc(Cn2cc(Br)cn2)o1)c1cccc(NC(=O)C(C)C)c1	n	n	n	n	n	x	x	x
CCn1nnnc1SCC(=O)c1cccc(OC)c1	n	n	n	n	n	x	x	x
CN(c1ccccc1)S(=O)(=O)c1ccc(NC(=O)c2ccccc2)cc1	n	n	n	n	n	x	x	x
CN(C)c1nc(N(C)C)nc(N2CC(=O)N(c3ccccc3)C2=N)n1	n	n	n	n	n	x	x	x
CC(Sc1nncs1)C(=O)Nc1ccc2c(c1)OCO2 (centres undefined)	n	n	n	n	n	x	x	x
COc1cc(/C=C/[N+](=O)[O-])ccc1OCc1cccc(C(=O)O)c1	x	n	72	x	x	174%	57%	8.0%
Cc1ccc(-c2cc(-c3ccc(F)cc3)c(C#N)c(N)n2)o1	n	n	n	27	n	n	n	n
Cc1cccc(C(=O)N[C@H](C(=O)Nc2nc(C)cs2)C(C)C)c1	n	n	n	n	n	x	x	x
O=C(CSc1nnc(C2CC2)n1CC1CCCO1)Nc1cccc(Cl)c1 (centres undefined)	n	n	n	n	n	x	x	x
COC(=O)c1cc(=O)n(Cc2ccco2)c(=Nc2ccc(F)c(Cl)c2)s1	n	n	n	n	n	x	n	n
O=C(c1ccco1)N1CCN(c2ncnc3c(-c4ccccc4)nsc23)CC1	n	n	n	n	n	x	n	n
CCOC(=O)c1cnc2c(cnn2C)c1Oc1ccc(OC)cc1	n	n	n	n	n	x	x	x
COc1cc(/C=C2/C(=O)NN(c3ccccc3)C2=O)cc(Br)c1O	n	n	5.7	31	n	5.5%	n	n
O=C1c2[nH]nc(-c3ccccc3O)c2C(c2ccc(F)cc2)N1Cc1ccco1 (centres undefined)	n	n	9	n	n	20%	n	n
O=C(Cc1ccccc1)Nc1cccc(N2C(=O)C=CC2=O)c1	n	n	7.52	n	n	12.0%	n	41.5%
O=S(=O)(Nc1ccc(N=Nc2ccc(O)c3ccccc23)cc1)c1ccccc1	n	n	4.7	n	n	5.5%	n	n

Compound activity deposited in PubChem BioAssay by Johns Hopkins Ion Channel Center.
